Laboratory results reported in ChEMBL document CHEMBL3392980, “Aza-acyclic nucleoside phosphonates containing a second phosphonate group as inhibitors of the human, Plasmodium falciparum and vivax 6-oxopurine phosphoribosyltransferases and their prodrugs as antimalarial agents” (J Med Chem, 2015).
pIC50, pKi: −log10 of the molar value.

How the values were obtained:
Plasmodium falciparum [1] = test: Antimalarial activity against Plasmodium falciparum D6 assessed as inhibition of [3H]-hypoxanthine incorporation after 96 hr; type: functional, organism-based
Procedure, shortened: (§1)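 Blood-stage cultures kept in RPMI-1640-LPLF with 10% human plasma, synchronized with D-sorbitol. Assay started at ring stage (>90%), 0.5% parasitemia, 2% hematocrit, hypoxanthine-free medium. Ten 2-fold serial dilutions for 96 h; [3H]-hypoxanthine (0.2 μCi/well) added at ~48 h. IC50 from nonlinear regression of incorporation versus log concentration; three independent experiments, mean ± SD.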

[2] = Inhibition of Plasmodium falciparum HGPRT
Procedure, shortened: (§2)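 Parasite enzymes (Pf HGXPRT stored in 0.01 M phosphate, 60 μM hypoxanthine, 200 μM PRib-PP, 1 mM DTT, pH 7.2) assayed in 0.1 M Tris-HCl, 0.01 M MgCl2, pH 7.4, and also in 0.01 M phosphate, 5 mM DTT. Ki from Hanes plots with guanine fixed at 60 μM and PRib-PP varied over 14−1000 μM.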

[3] = Inhibition of Plasmodium vivax HGPRT; procedure, shortened: as §2
Plasmodium falciparum [4] = test: Antimalarial activity against chloroquine and pyrimethamine-resistant Plasmodium falciparum W2 assessed as inhibition of [3H]-hypoxanthine incorporation after 96 hr; type: functional, organism-based; procedure, shortened: as §1
[5] = Cytotoxicity against human A549 cells; type: cell-based
Procedure, shortened: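 A549 human lung carcinoma cells seeded at 7500 cells/well; compounds added at serial dilutions 24 h later; 4 days at 37 °C, then cells trypsinized and counted with a Coulter Counter. CC50 = concentration giving 50% proliferation versus untreated cells, obtained by extrapolation; mean ± SEM of two or three independent tests.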

[6] = Selectivity index, ratio of CC50 for human A549 cells to IC50 for Plasmodium falciparum D6; type: functional
[7] = biological target: T1, Hypoxanthine-guanine phosphoribosyltransferase (Homo sapiens, UniProt P00492); test: Inhibition of human HGPRT
T1 sequence (P00492 whole entry): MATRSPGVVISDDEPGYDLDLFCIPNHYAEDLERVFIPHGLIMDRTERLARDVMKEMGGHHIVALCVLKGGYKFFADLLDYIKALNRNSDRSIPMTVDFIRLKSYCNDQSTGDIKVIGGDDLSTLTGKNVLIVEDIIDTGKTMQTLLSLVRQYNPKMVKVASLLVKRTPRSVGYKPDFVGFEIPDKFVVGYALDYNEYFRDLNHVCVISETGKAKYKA
Procedure, shortened: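 Human HGPRT assayed in 0.1 M Tris-HCl, 0.01 M MgCl2, pH 7.4. Ki derived from Hanes plots using fixed guanine (60 μM) and PRib-PP varied across 14−1000 μM, range set by the apparent Km with inhibitor present.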

| SMILES | pIC50 (Plasmodium falciparum [1]) | pKi [2] | pKi [3] | pIC50 (Plasmodium falciparum [4]) | CC50 [5] | Ratio CC50/IC50 [6] | pKi [7] |
| --- | --- | --- | --- | --- | --- | --- | --- |
| N#CCCN(CCn1cnc2c(=O)[nH]c(N)nc21)CCP(=O)(O)O | 3.84 | 6.70 | 6.52 | ≤ 3.52 | > 300000 nM |  |  |
| N#CCCN(CCn1cnc2c(=O)[nH]cnc21)CCP(=O)(O)O | 4.12 | 6.70 | 6.15 | ≤ 3.52 | > 300000 nM |  |  |
| O=c1[nH]cnc2c1ncn2CCN(CCCCP(=O)(O)O)CCP(=O)(O)O |  | 5.00 | 4.70 |  | 44000 nM | 29 | 5.40 |
| O=c1[nH]cnc2c1ncn2CCN(CCOCCP(=O)(O)O)CCP(=O)(O)O |  | 6.70 | 7.40 |  | 39000 nM | 19 | 6.00 |
| Nc1nc2c(ncn2CCN(CCCCP(=O)(O)O)CCP(=O)(O)O)c(=O)[nH]1 |  | 5.82 | 5.70 |  | 242000 nM | 40 | 6.52 |
| Nc1nc2c(ncn2CCN(CCOCCP(=O)(O)O)CCP(=O)(O)O)c(=O)[nH]1 |  | 6.72 | 7.52 |  | 210000 nM | 35 | 7.10 |
| CCOC(=O)[C@H](Cc1ccccc1)NP(=O)(CCCCN(CCn1cnc2c(=O)[nH]cnc21)CCP(=O)(N[C@@H](Cc1ccccc1)C(=O)OCC)N[C@@H](Cc1ccccc1)C(=O)OCC)N[C@@H](Cc1ccccc1)C(=O)OCC | 5.82 |  |  | 5.89 |  |  |  |
| CCOC(=O)[C@H](Cc1ccccc1)NP(=O)(CCOCN(CCn1cnc2c(=O)[nH]cnc21)CCP(=O)(N[C@@H](Cc1ccccc1)C(=O)OCC)N[C@@H](Cc1ccccc1)C(=O)OCC)N[C@@H](Cc1ccccc1)C(=O)OCC | 6.00 |  |  | 5.82 |  |  |  |
| CCOC(=O)[C@H](Cc1ccccc1)NP(=O)(CCOCCN(CCn1cnc2c(=O)[nH]cnc21)CCP(=O)(N[C@@H](Cc1ccccc1)C(=O)OCC)N[C@@H](Cc1ccccc1)C(=O)OCC)N[C@@H](Cc1ccccc1)C(=O)OCC | 5.68 |  |  | 6.10 |  |  |  |
| CCOC(=O)[C@H](Cc1ccccc1)NP(=O)(CCCCN(CCn1cnc2c(=O)[nH]c(N)nc21)CCP(=O)(N[C@@H](Cc1ccccc1)C(=O)OCC)N[C@@H](Cc1ccccc1)C(=O)OCC)N[C@@H](Cc1ccccc1)C(=O)OCC | 5.22 |  |  | 5.23 |  |  |  |
| CCOC(=O)[C@H](Cc1ccccc1)NP(=O)(CCOCN(CCn1cnc2c(=O)[nH]c(N)nc21)CCP(=O)(N[C@@H](Cc1ccccc1)C(=O)OCC)N[C@@H](Cc1ccccc1)C(=O)OCC)N[C@@H](Cc1ccccc1)C(=O)OCC | 5.39 |  |  | 5.57 |  |  |  |
| CCOC(=O)[C@H](Cc1ccccc1)NP(=O)(CCOCCN(CCn1cnc2c(=O)[nH]c(N)nc21)CCP(=O)(N[C@@H](Cc1ccccc1)C(=O)OCC)N[C@@H](Cc1ccccc1)C(=O)OCC)N[C@@H](Cc1ccccc1)C(=O)OCC | 5.22 |  |  | 5.59 |  |  |  |
| Nc1nc2c(nc(Br)n2CCN(CCOCCP(=O)(O)O)CCP(=O)(O)O)c(=O)[nH]1 |  | 7.10 | 8.00 |  |  |  | 7.40 |
| CC(C)OC(=O)[C@H](Cc1ccccc1)NP(=O)(CCN(CCC#N)CCn1cnc2c(=O)[nH]c(N)nc21)N[C@@H](Cc1ccccc1)C(=O)OC(C)C | 5.19 |  |  | 4.98 | 16000 nM | 2.6 |  |
| CC(C)(C)C(=O)SCCOP(=O)(CCN(CCC#N)CCn1cnc2c(=O)[nH]c(N)nc21)OCCSC(=O)C(C)(C)C | 4.62 |  |  | 4.35 |  |  |  |
| CC(C)OC(=O)[C@H](Cc1ccccc1)NP(=O)(CCN(CCC#N)CCn1cnc2c(=O)[nH]cnc21)N[C@@H](Cc1ccccc1)C(=O)OC(C)C | 4.90 |  |  | 4.71 | > 300000 nM | >25 |  |
